hDAT+cocaine: human DAT dopamine uptake with cocaine, either direction; Q01959; LLC-PK1 hDAT cells, [14C]-dopamine uptake with cocaine IC80; actives deviate in either direction; B-score at 10 µM; 110,000 compounds, 1.3% hits; AID 449768;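 active = Z score or B-score, a plate-position-corrected score, falls beyond the plate's 99.7% confidence bounds, in either direction; inactive = both scores lie inside the 99.7% bounds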;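 note: scored against the spread of the other compound wells on the same plate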
Target sequence (Q01959 whole entry, looked up): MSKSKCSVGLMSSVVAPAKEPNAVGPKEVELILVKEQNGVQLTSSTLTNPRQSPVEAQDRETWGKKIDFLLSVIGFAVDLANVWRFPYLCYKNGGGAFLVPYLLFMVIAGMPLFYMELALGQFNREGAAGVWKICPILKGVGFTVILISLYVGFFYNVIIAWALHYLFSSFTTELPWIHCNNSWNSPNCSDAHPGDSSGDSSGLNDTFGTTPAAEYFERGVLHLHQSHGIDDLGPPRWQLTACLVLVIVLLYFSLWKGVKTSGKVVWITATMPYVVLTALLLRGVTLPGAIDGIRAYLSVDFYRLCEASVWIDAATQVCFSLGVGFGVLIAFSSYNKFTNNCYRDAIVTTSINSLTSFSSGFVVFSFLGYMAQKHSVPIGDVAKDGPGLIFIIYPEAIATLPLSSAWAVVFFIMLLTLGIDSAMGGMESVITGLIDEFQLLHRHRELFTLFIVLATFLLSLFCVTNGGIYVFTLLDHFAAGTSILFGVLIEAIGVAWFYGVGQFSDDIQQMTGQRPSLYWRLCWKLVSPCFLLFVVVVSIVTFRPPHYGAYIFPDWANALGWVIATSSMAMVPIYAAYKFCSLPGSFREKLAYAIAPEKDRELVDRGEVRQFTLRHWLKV
Cav32 inh: inhibitors of human Cav3.2 T-type calcium channel; 100,000 compounds, 4% hits; B-score at 10 µM; Cav3.2-expressing cells, Fluo-4 calcium fluorescence FDSS; active compounds read low;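 active = single-dose well whose peak fluorescence ratio is a statistical outlier from its plate by either plate-standardised score or position-corrected B-score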
EphB4 ephrin blk: EphB4-ephrin-B2 interaction antagonism; P54760; inhibition, % at 7 µM; 97,000 compounds, 0.15% hits; EphB4 LBD / TNYL-RAW-Alexa532 peptide, fluorescence polarization;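 active = inhibition above the screen-wide mean inhibition plus 3 SD, cut at about 15% in these data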;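 note: 0% = DMSO wells and 100% = excess unlabeled TNYL-RAW peptide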
Rev-RRE block: inhibitors of HIV-1 Rev-RRE RNA interaction. P05866. Rev peptide-RRE RNA binding, FRET. inhibition, % at 8 µM. 97,000 compounds, 0.79% hits. AID 704;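 active = inhibition above the screen-wide mean plus 3 SD, cut at about 35% in these data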;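 note: 0% = median DMSO wells and 100% = median Neomycin B control wells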
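Assay system: Rev peptide and RRE RNA, both fluorescently labelled; times: 5 min preincubation and 15 min binding, 25 °C; detection: FRET, ex 480 nm, em 540 and 671 nm; read-out basis: % inhibition from 671/540 nm acceptor-to-donor ratio, scaled between controls; benchmarks: DMSO low control, neomycin B high control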
An asterisk follows results filed as active; x = no result shown. A selection: hits, their analogues and other compounds. The true share with any hit is near 5.4%.

SMILES	hDAT+cocaine	Cav32 inh	EphB4 ephrin blk	Rev-RRE block
COc1ccc(OC(=O)c2cnn(-c3ccccc3)c2C)cc1	0.2	-0.51	0	9
Cc1ccc(CCNC(=O)Cn2cccc2)cc1	0.13	0.082	-5	0
O=C(CCCN1C(=O)c2ccccc2C1=O)OC1CSCC1NC(=O)c1ccccc1 (stereo unspecified)	0.71	0.019	2	6
Cc1cc(C(F)(F)F)nn1CCCNC(=O)c1cnccn1	-0.044	-1.3	x	x
COc1cc(C)c(C(=O)Oc2cc(C)c(C(=O)O)c(O)c2C)c(OC)c1C	-2	-4.4*	x	x
COc1ccc(OC)c(NC(=O)C2CCN(Cc3cnn(-c4ccccc4)c3-n3cccc3)CC2)c1	-0.2	-8.7*	-2	2
O=C(CCn1nc(-c2ccccc2)c2ccccc2c1=O)N1CCN(c2ccccc2)CC1	0.56	-5.3*	-1	-3
Cc1ccc(S(=O)(=O)N/N=C/c2c(C)nn(-c3ccccc3)c2C)cc1	2.5*	-2.5	-6	-2
N#Cc1c(-c2ccccc2)cc(-c2ccco2)c(C#N)c1N	x	x	-6	37*
CCCN1C[C@H](CSC)C[C@@H]2c3cccc4[nH]cc(c34)C[C@H]21	0.015	0.015	x	x
CNc1oc(-c2ccccc2)nc1C#N	-7.8*	0.21	x	x
c1ccc(Cn2nnnc2C(c2ccncc2)N2CCOCC2)cc1 (stereo unspecified)	0.018	0.014	7	6
CC(=O)c1cccc(NC(=O)COc2ccc(S(=O)(=O)N3CCCCC3)cc2)c1	0.24	x	-4	8
Cc1ccc(NC(=O)Cn2c(=O)oc3cc(S(=O)(=O)N4CCC(C)CC4)ccc32)cc1C	1.6	-5.9*	-13	2
COc1ccc(Nc2ncnc3c2cnn3Cc2ccccc2)cc1	3.2*	-0.29	0	15
CCN(CC)S(=O)(=O)c1cccc(-c2nnc(SCCOc3ccccc3)o2)c1	0.28	-4.2*	-1	11
O=C(CSCC(=O)N1CCCCC1)Nc1nc(-c2cccs2)cs1	0.071	-3.7*	-1	6
COC(=O)C(NC(=O)c1ccccc1Cl)(Nc1ncc(S(=O)(=O)c2ccc([N+](=O)[O-])cc2)s1)C(F)(F)F (stereo unspecified)	0.15	-8.6*	-5	6
COc1cccc(NC(=O)c2ccc(-n3cccn3)nc2)c1	-1	1.5	2	6
COc1ccc(-c2nnn(CC(=O)NCCc3c[nH]c4ccccc34)n2)cc1OC	2.5	-1.8	-1	1
N#Cc1c(Sc2ncc(C(F)(F)F)cc2Cl)nsc1C/C=N\OCc1c(F)cccc1Cl	1	-0.48	-5	61*
CCC(C)(C)C(=O)Nc1ncc(S(=O)(=O)c2ccc([N+](=O)[O-])cc2)s1	-1.6	-5.2*	-6	15
CCOC(=O)c1cnc2c(c(C)nn2C)c1Oc1ccc(Cl)cc1	2.4	-6.7*	-9	1
CCOC(=O)c1ccc(NC(=O)CCc2nc(-c3ccccc3Cl)no2)cc1	x	-3.8*	x	x
COc1ccccc1NC(C)=O	0.86	0.54	x	x
SMILES	hDAT+cocaine	Cav32 inh	EphB4 ephrin blk	Rev-RRE block
Cc1cc(C)cc(OCC(=O)N2N=C(C(F)(F)F)CC2(O)C(C)(C)C)c1 (stereo unspecified)	0.32	-4.3*	2	5
COc1ccc(C(c2nnnn2C(C)(C)C)N2CCN(c3nc4ccccc4s3)CC2)cc1OC (stereo unspecified)	0.59	-4*	x	x
CCc1c(O)nc(SCC(=O)Nc2ccc3c(c2)CCC3)[nH]c1=O	-1.1	-0.073	-5	7
COC(=O)C1=C(CN2CCc3ccccc32)NC(=O)NC1c1cc(C)ccc1C (stereo unspecified)	x	x	-1	0
COc1ccc(CCCc2nnc(SCC(=O)Nc3cc(C)c(C)cc3Br)o2)cc1	0.64	-5.1*	1	1
CCOC(=O)C1CCCN(C(=O)c2cc3c(=O)n(C)c4ccccc4c3n2C)C1 (stereo unspecified)	-0.019	3.1*	-3	7
CC(=O)c1c(C)nn(CC(O)COc2ccc3c(c2)CCC3)c1C (stereo unspecified)	15*	0.65	-8	4
COCCN1C(=O)N[C@@H](c2cccc(F)c2)C(C(C)=O)=C1C	-0.46	0.53	x	x
COCC(C)NC(=O)NC1(C(F)(F)F)Oc2ccc(Cl)cc2O1 (stereo unspecified)	-3.2*	0.11	-3	0
O=c1c2ccccc2sc2ccc(C#CC3(O)CCCCC3)cc12	1.1	-0.25	x	x
Cc1ccc(/C=c2/sc3nnc(-c4ccccc4Cl)n3c2=O)o1	1.7	-1.3	2	4
Cc1oc(-c2ccc(Cl)cc2)nc1CN1CCC(C(=O)NCc2cccs2)CC1	0.66	-7.5*	1	12
COC(=O)C1=C(C(=O)OC)[C@@H]2N(Cc3ccccc3)c3ccccc3[C@@]23C[C@@H](C(=O)OC)N(C(=O)c2cccs2)C3=N1	0.054	-1.4	x	x
COc1cccc(OC)c1-c1nn2c(-c3cc(-c4ccccc4)n[nH]3)nnc2s1	0.47	0.91	62*	-269
CC1CCN(S(=O)(=O)c2cccc(C(=O)NCc3ccco3)c2)CC1	-0.28	x	3	3
O=C(Nc1cccnc1)c1ccc(S(=O)(=O)N2CCCCCC2)cc1	1.2	0.27	-7	2
Cc1ccc([N+](=O)[O-])cc1NC(=O)CN(C(=O)c1ccc(Cl)cc1)C1CCCCC1	0.15	-9.4*	0	15
CC(C)CCn1c(SCc2ccc(Cl)cc2)nc2c1c(=O)[nH]c(=O)n2C	0.54	-0.044	0	11
Cc1nn(Cc2ccc(Cl)cc2Cl)c(C)c1NC(=O)c1ccc(COc2cc(Cl)ccc2Cl)o1	0.95	-5.2*	6	3
CCSCc1nnc(SCC(=O)c2ccc(OC)cc2)n1C	-0.63	0.64	5	3
O=c1c2cc(Br)ccc2nc(-c2cccc(C(F)(F)F)c2)n1O	-2	-7.9*	9	11
COc1ccc(CCNC(=O)COc2ccc(S(=O)(=O)N3CCOCC3)cc2)cc1	2.4*	-0.066	-1	2
Cc1nn(-c2ccccc2)c2sc(-c3n[nH]c(=S)o3)cc12	0.018	0.17	x	x
Cc1cccc(OCC(=O)N(C)CCc2ccccn2)c1	0.067	-0.054	0	4
CCn1c(SCC(=O)Nc2cc3oc4ccccc4c3cc2OC)nnc1-c1cccs1	1.2	-0.45	-5	-2
SMILES	hDAT+cocaine	Cav32 inh	EphB4 ephrin blk	Rev-RRE block
CCc1ccc(-c2nc(CN3CCCC(C(=O)O)C3)c(C)o2)cc1 (stereo unspecified)	-1.3	0.58	-4	-3
COC(=O)Cc1cc(=O)[nH]c(/N=C(/NC(=O)c2ccccc2)Nc2ccccc2C)n1	x	x	-2	5
N#Cc1ccc(C(=O)NCC(c2ccco2)N2CCCCC2)cc1 (stereo unspecified)	2*	0.66	1	-5
Cc1ccc(Cl)cc1N1CCN(C(c2cccnc2)c2nnnn2C2CCCCC2)CC1 (stereo unspecified)	-0.43	-5*	0	7
COc1ccc(OC)c(/C=N\NC(=O)CSc2nnc(CCCc3ccc(OC)c(C)c3)o2)c1	-1	0.2	1	-6
CCN(C(=O)Cn1c(=O)n(Cc2ccccc2)c(=O)c2ccccc21)c1cccc(C)c1	1.7	-6.4*	-3	3
COc1ccc(N(CC(=O)NC(C)C)S(=O)(=O)c2ccc(NC(C)=O)cc2)cc1	-0.037	0.64	1	6
